Blank lines part the entries; values can stand above or below the compound they belong to. Active and inactive are the calls of the source. No cut-off for these calls is given here.
Assays:
[1] = tested on: SJRH30; test: Inhibition of Ptch1 expression in human Rh30 cells at 10 to 40 uM after 24 hrs by RT-PCR analysis; assay type: functional, cell-based
Outline: (§1)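 Rh30 cells in 6-well plates treated with compound or DMSO for 24 h. Total RNA (250 ng) reverse-transcribed after DNase removal, then SYBR Green real-time PCR with primers at 200 nM. Target mRNA normalized to GAPDH and to the DMSO control by the 2^-ΔΔCt method. Duplicate data.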

[2] = Half life in CD-1 mouse liver microsomes; assay type: ADME, Microsome
Outline: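 CD-1 female mouse liver microsomes at 0.6329 mg/mL protein in 0.1 M potassium phosphate pH 7.4 with EDTA. Compound at 1 µM, reaction started with NADPH regenerating system at 37 °C and sampled at 0, 0.5, 1 and 2 h in triplicate. Quenched with cold acetonitrile containing ketoconazole internal standard and analysed by UPLC-MS SIR. ke taken from log-linear regression, t1/2 = ln2/ke.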

[3] = tested on: SJRH30; test: Cytotoxicity against human Rh30 cells at 5 to 20 uM after 72 hrs by Alamar blue assay; assay type: functional, cell-based
Outline: (§2)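 Cells seeded 24 h ahead in 384-well plates at 1.0×10^3 (BJ) or 1.6×10^3 (Rh30) per well. Compound diluted from DMSO stock into medium and added in triplicate, then incubated 68 h at 37 °C. Alamar Blue added for a further 4 h, with fluorescence read at ex 510/em 590 nm. Viability normalized to DMSO (100%) and no-cell (0%) wells.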

[4] = Permeability in buffer of pH 7.4 by PAMPA; assay type: ADME; settings: for Papp: read-out: permeability
Outline: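 Double-Sink PAMPA: DMSO stock diluted 200-fold into system solution buffer pH 7.4 in the donor plate, with acceptor sink buffer pH 7.4. Incubated 0.5 h at room temperature with stirring. Donor and acceptor concentrations measured by UV (230–500 nm), triplicates.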

[5] = tested on: SJRH30; test: Inhibition of cyclinD1 expression in human Rh30 cells at 10 to 40 uM after 24 hrs by RT-PCR analysis; assay type: functional, cell-based; outline: as §1
[6] = tested on: BJ; test: Cytotoxicity against human BJ cells at 5 to 20 uM after 72 hrs by Alamar blue assay; assay type: cell-based; outline: as §2
[7] = target: Transcription factor Jun (Homo sapiens) (UniProt P05412); test: Inhibition of transcriptional activity of AP1 transfected in mouse C3H10T1/2 cells at 20 uM after 24 hrs by luciferase reporter gene assay; assay type: cell-based; settings: C3H 10T1/2
Sequence of Transcription factor Jun (Homo sapiens) (P05412 whole entry): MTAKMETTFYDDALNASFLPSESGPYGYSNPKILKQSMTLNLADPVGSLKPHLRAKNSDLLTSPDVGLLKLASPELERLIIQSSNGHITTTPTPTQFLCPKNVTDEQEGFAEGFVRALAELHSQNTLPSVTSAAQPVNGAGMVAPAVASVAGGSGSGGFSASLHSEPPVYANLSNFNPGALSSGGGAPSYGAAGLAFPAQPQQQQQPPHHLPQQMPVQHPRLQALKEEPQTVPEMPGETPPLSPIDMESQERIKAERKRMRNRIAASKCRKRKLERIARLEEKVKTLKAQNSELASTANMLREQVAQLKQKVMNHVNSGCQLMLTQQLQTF
Outline: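 AP-1 reporter tested in C3H10T1/2 cells under the same conditions as the Gli1/Gli-Luc assay: 24 h compound exposure and dual-luciferase read-out normalized to DMSO.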

[8] = tested on: SJRH30; test: Inhibition of Bcl2 expression in human Rh30 cells at 10 to 40 uM after 24 hrs by RT-PCR analysis; assay type: functional, cell-based; outline: as §1
[9] = Inhibition of HDAC up to 40 uM
[10] = target: T1, Zinc finger protein GLI1 (Homo sapiens) (UniProt P08151); test: Inhibition of human Gli1-mediated transcriptional activity in human Rh30 cells at 10 to 20 uM after 24 hrs by luciferase reporter gene assay; assay type: cell-based
T1 sequence (whole entry): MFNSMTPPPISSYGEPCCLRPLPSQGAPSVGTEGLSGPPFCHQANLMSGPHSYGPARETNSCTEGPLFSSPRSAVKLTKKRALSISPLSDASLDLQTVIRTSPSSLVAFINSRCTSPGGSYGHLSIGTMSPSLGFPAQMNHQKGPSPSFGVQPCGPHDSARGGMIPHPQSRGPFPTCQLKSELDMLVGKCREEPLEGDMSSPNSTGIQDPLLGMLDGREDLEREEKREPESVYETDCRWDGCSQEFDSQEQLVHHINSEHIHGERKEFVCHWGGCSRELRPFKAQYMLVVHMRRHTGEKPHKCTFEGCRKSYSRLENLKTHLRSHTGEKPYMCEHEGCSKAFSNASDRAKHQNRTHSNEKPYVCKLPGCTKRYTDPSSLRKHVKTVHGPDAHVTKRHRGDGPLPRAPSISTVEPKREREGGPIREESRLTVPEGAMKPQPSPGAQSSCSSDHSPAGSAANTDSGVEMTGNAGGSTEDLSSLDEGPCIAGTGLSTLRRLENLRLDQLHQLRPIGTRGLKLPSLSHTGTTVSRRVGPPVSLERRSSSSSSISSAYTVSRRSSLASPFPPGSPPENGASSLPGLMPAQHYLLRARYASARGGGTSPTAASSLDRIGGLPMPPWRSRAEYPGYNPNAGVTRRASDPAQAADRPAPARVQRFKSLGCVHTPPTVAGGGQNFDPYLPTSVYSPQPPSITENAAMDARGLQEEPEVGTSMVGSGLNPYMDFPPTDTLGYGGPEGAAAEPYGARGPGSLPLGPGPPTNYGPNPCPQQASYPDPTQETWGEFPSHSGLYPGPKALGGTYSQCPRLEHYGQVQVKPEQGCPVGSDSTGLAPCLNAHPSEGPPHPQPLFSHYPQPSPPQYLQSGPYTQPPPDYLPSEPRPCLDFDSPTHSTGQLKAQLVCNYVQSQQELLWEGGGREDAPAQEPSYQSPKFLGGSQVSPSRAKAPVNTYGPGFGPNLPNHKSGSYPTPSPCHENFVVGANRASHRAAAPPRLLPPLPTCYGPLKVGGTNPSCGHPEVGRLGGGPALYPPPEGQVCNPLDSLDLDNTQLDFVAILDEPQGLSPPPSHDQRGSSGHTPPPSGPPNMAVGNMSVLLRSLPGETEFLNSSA
Outline: (§3)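 Rh30 cells without Gli1 transfection, transfected overnight with GliLuc-BS (500 ng/mL) and pRL-CMV (2.5 ng/mL), then replated in 96-well plates. Compound given in RPMI-1640/10% FBS for 24 h at 37 °C. Firefly luminescence divided by Renilla and normalized to DMSO-treated cells (0% inhibition), triplicates.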

[11] = tested on: C3H 10T1/2; test: Inhibition of Hh signal-induced alkaline phosphatase activity in mouse C3H10T1/2 cells at 10 uM after 4 days; assay type: functional, cell-based
[12] = target: T1, Zinc finger protein GLI1 (Homo sapiens); test: Inhibition of human Gli1 expressed in mouse C3H10T1/2 cells assessed as inhibition of transcriptional activity at 10 to 20 uM after 24 hrs by luciferase reporter gene assay; assay type: cell-based; settings: C3H 10T1/2
Outline: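 C3H10T1/2 cells transiently transfected overnight with GliLuc-BS, pRL-TK Renilla control and human Gli1 (or mouse Gli2 for Gli2 lines), 250 ng/mL each for the Gli plasmids. Cells replated in 96-well plates, then exposed to compound in BME/10% FBS for 24 h at 37 °C. Firefly/Renilla dual-luciferase ratio normalized to DMSO, triplicates. Dose–response IC50 from curve fitting.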

[13] = tested on: C3H 10T1/2; test: Inhibition of Hh signal-induced alkaline phosphatase activity in mouse C3H10T1/2 cells after 4 days; assay type: functional, cell-based; settings: C3H 10T1/2, 96 h
[14] = target: T1, Zinc finger protein GLI1 (Homo sapiens); test: Inhibition of human Gli1-mediated transcriptional activity in human Rh30 cells up to 40 uM after 24 hrs by luciferase reporter gene assay; assay type: cell-based; outline: as §3
[15] = tested on: Caco-2; test: Efflux ratio of permeability from basolateral to apical side over apical to basolateral side in human Caco-2 cells at pH 7.4; settings: caco-2, pH 7.4
[16] = tested on: Caco-2; test: Apparent permeability from apical to basolateral side of human Caco-2 cells at pH 7.4; assay type: ADME, cell-based; settings: caco-2, pH 7.4
Outline: (§4)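 Caco-2 cells grown 7 days on Transwell inserts in MEM with 10% FBS. Monolayers washed with HBSS/HEPES (10 mM, pH 7.4), then compound at 50 µM added to the apical or basolateral side and incubated 2 h at 37 °C. Receiver fractions quantified by UPLC/MS, triplicates. Papp = dQ/dt […].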

[17] = tested on: Caco-2; test: Apparent permeability from basolateral to apical side of human Caco-2 cells at pH 7.4; assay type: ADME, cell-based; settings: caco-2, pH 7.4; outline: as §4

Structure (SMILES): CC(CNC(=O)c1cccc2[nH]ccc12)c1cccc(C(=O)c2ccccc2)c1 (configuration not stated)
inhibition [12]: Active

Structure (SMILES): NC(=O)N1c2ccccc2C=Cc2ccccc21 [CARBAMAZEPINE]
permeability [4]: 33%

Structure (SMILES): CNC(=C[N+](=O)[O-])NCCSCc1ccc(CN(C)C)o1 [RANITIDINE]
permeability [4]: 2%

Structure (SMILES): CC(CNC(=O)c1cc2ccccc2[nH]1)c1cccc(C(=O)c2ccccc2)c1 (configuration not stated)
Activity [3]: Toxic
Activity [6]: Non-toxic
inhibition [12]: Active

Structure (SMILES): CCCN(C(=O)C(C)c1cccc(C(=O)c2ccccc2)c1)c1cccc2[nH]ccc12 (configuration not stated)
Activity [3]: Toxic
Activity [6]: Non-toxic

Structure (SMILES): CC(CNC(=O)c1c[nH]c2ccccc12)c1cccc(C(=O)c2ccccc2)c1 (configuration not stated)
Activity [3]: Toxic
Activity [6]: Non-toxic
inhibition [12]: Active

Structure (SMILES): CC(CNC(=O)c1cccc2cc[nH]c12)c1cccc(C(=O)c2ccccc2)c1 (configuration not stated)
inhibition [12]: Active

Structure (SMILES): COc1cc(OC)cc(C(=O)Nc2ccc(Cl)c(-c3nc4cc(N(C)C)ccc4[nH]3)c2)c1
IC50 [13]: 100 nM
inhibition [14]: inactive

Structure (SMILES): CC(CNC(=O)c1ccc2cc[nH]c2c1)c1cccc(C(=O)c2ccccc2)c1 (configuration not stated)
Activity [3]: Toxic
Activity [6]: Non-toxic
inhibition [12]: Active

Structure (SMILES): CC(C(=O)Nc1ccc2[nH]ccc2c1)c1cccc(C(=O)c2ccccc2)c1 (configuration not stated)
Activity [3]: Toxic
Activity [6]: Non-toxic

More lines, main results first:

t1/2 [2]: 1.8 h
permeability [4]: 80%
Papp [4]: 71.4 ×10⁻⁶ cm/s
inhibition [7]: inactive
inhibition [9]: inactive
inhibition [10]: Active
Structure (SMILES): CCCN(C(=O)C(C)c1cccc(C(=O)c2ccccc2)c1)c1ccc2cc[nH]c2c1 (configuration not stated)
inhibition [1]: Active
Activity [3]: Toxic
inhibition [5]: Active
Activity [6]: Non-toxic
inhibition [8]: Active
inhibition [11]: inactive

Ratio [15]: 0.46
t1/2 [2]: 0.6 h
permeability [4]: 47%
Papp [4]: 52.1 ×10⁻⁶ cm/s
Papp [16]: 5.8 ×10⁻⁶ cm/s
Papp [17]: 2.7 ×10⁻⁶ cm/s
inhibition [7]: inactive
inhibition [12]: Active
Structure (SMILES): CC(CNC(=O)c1ccc2[nH]ccc2c1)c1cccc(C(=O)c2ccccc2)c1 (configuration not stated)
Activity [3]: Toxic
Activity [6]: Non-toxic

Ratio [15]: 0.31
t1/2 [2]: 2.8 h
permeability [4]: 75%
Papp [4]: 77.8 ×10⁻⁶ cm/s
Papp [16]: 12.2 ×10⁻⁶ cm/s
Papp [17]: 3.9 ×10⁻⁶ cm/s
inhibition [7]: inactive
inhibition [10]: Active
Structure (SMILES): CC(C(=O)Nc1ccc2cc[nH]c2c1)c1cccc(C(=O)c2ccccc2)c1 (configuration not stated)
Activity [3]: Toxic
Activity [6]: Non-toxic
inhibition [11]: inactive

Ratio [15]: 0.45
permeability [4]: 92%
Papp [4]: 60.2 ×10⁻⁶ cm/s
Papp [16]: 13 ×10⁻⁶ cm/s
Papp [17]: 5.8 ×10⁻⁶ cm/s
inhibition [9]: inactive
Structure (SMILES): CC(C(=O)NCCc1ccc(O)cc1)c1cccc(C(=O)c2ccccc2)c1 (configuration not stated)
Activity [3]: Toxic
Activity [6]: Non-toxic

inhibition [12]: inactive
Structure (SMILES): CC(CNC(=O)Cc1ccc2[nH]ccc2c1)c1cccc(C(=O)c2ccccc2)c1 (configuration not stated)

t1/2 [2]: 0.8 h
inhibition [7]: inactive
inhibition [9]: inactive
inhibition [10]: Active
Structure (SMILES): CCCN(C(=O)C(C)c1cccc(C(=O)c2ccccc2)c1)c1ccc2[nH]ccc2c1 (configuration not stated)
Activity [3]: Toxic
Activity [6]: Non-toxic
inhibition [11]: inactive

inhibition [14]: inactive
inhibition [9]: inactive
Structure (SMILES): CCCN(CCc1ccc(O)cc1)C(=O)C(C)c1cccc(C(=O)c2ccccc2)c1 (configuration not stated)
Activity [3]: Toxic
Activity [6]: Non-toxic
